The species entered for assay [1] is Oryctolagus cuniculus. Put plainly: Displacement of [3H]diltiazem from rabbit skeletal muscle calcium channel. The format is tissue-based. To be noted: Muscle tissue.
The test system of another assay is Cavia porcellus. Nature of the assay: Inhibition of SP induced dermal guinea pig after peroral administration. The format is functional. Particulars: read-out: ID50 (the source's name). Summed up:
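Guinea pigs dosed orally with antagonist, then challenged 1 h later with intradermal substance P. Vascular leakage measured as extravasation of Evans blue dye. ID50 (mg/kg po) taken from dose-response data, 5-12 animals per data point.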

The species named for assay [2] is Oryctolagus cuniculus. Put plainly: Displacement of [3H]diltiazem from rabbit skeletal muscle calcium channel at 30 uM. The format is tissue-based. Particulars: Muscle tissue.
The next assay concerns the target Substance-P receptor (Homo sapiens, UniProt P25103). Nature of the assay: Displacement of [125 I]-Tyr8 SP from the cloned human Tachykinin receptor 1 expressed in CHO cells. The format is cell-based.

Substance-P receptor, sequence (P25103 whole entry): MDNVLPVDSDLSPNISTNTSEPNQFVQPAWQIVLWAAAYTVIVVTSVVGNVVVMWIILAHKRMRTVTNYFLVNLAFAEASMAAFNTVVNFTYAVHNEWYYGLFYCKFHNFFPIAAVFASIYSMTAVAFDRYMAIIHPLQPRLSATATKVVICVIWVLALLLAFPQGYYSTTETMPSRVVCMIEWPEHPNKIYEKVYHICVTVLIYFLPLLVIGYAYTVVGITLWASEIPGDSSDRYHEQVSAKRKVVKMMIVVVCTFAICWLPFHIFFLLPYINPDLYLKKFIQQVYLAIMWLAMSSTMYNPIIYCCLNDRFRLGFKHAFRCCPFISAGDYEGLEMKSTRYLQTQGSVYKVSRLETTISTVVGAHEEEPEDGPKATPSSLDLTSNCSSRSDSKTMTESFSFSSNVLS

On to `FC(F)(F)c1cc(CO[C@H]2CCCN(Cc3nn[nH]n3)[C@H]2c2ccccc2)cc(C(F)(F)F)c1`, for which the Binding affinity in the assay listed under Oryctolagus cuniculus [1] is > 5 µM. `NC(=O)CN1CCC[C@H](OCc2cc(C(F)(F)F)cc(C(F)(F)F)c2)[C@@H]1c1ccccc1`: in the assay on Cavia porcellus, the ED50 stood at 0.8 mg/kg. Further, in the assay filed under Oryctolagus cuniculus [2], the Binding affinity came out at 16%. Take `FC(F)(F)c1cc(CO[C@H]2CCCN(Cc3n[nH]c(S)n3)[C@H]2c2ccccc2)cc(C(F)(F)F)c1`: at Substance-P receptor, the IC50 came out at 0.8 nM. In addition, the Binding affinity in the assay listed under Oryctolagus cuniculus [1] is 10 µM.

For `FC(F)(F)c1cc(CO[C@H]2CCCN(Cc3cnc[nH]3)[C@H]2c2ccccc2)cc(C(F)(F)F)c1`, on Substance-P receptor, the IC50 amounted to 0.9 nM.

These data come from ChEMBL document CHEMBL1129245, “N-heteroaryl-2-phenyl-3-(benzyloxy)piperidines: a novel class of potent orally active human NK1 antagonists” (J Med Chem, 1996).
